The source made the active and inactive calls. The rule behind the calls is not given here.
Key:
[1] = test system: Salmonella enterica subsp. enterica serovar Paratyphi B; test: Antibacterial activity against Salmonella paratyphi B 0039 after 24 hrs by microdilution method; assay type: functional, organism-based; conditions: 39
Method in brief: (§1)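 Test agents diluted in culture medium at ratios 1:2.5 to 1:640 (twofold series) and steam-sterilized; pure water as control. Inoculum from 4–5 colonies grown in nutrient broth 8 h at 37 °C, then diluted to 1.5×10^5 CFU/mL. Broth microdilution in 96-well plate, 0.1 ml strain suspension per well, 37 °C 24 h; MIC read visually.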

Mus musculus [2] = test: Anti-ulcerative colitis activity in DSS-induced BALB/c mouse ulcerative colitis model assessed as colon weight at 50 mg/kg administrated for 14 days (reference value: 0.369 +/- 0.023 g); assay type: functional; conditions: time 14 day
Method in brief: (§2)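 Male SPF BALB/c mice (18–22 g), n = 8 per group. Colitis induced with freshly prepared 5% DSS (MW 36,000–50,000) in pure water as drinking water ad libitum for 7 days. Treatment at 50 mg/kg ran from day 1 for 14 days; control and model groups received pure water. Mice sacrificed after 14 days of treatment. Data as means ± S.E.M.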

Mus musculus [3] = test: Anti-inflammatory activity against DSS-induced ulcerative colitis BALB/c mouse model assessed as reduction in colon macroscopic scores at 50 mg/kg administrated for 14 days; assay type: functional, organism-based; conditions: time 14.0 day; method in brief: as §2
Staphylococcus aureus = test: Antibacterial activity against Staphylococcus aureus 261112-5 after 24 hrs by microdilution method; assay type: functional, organism-based
Method in brief: (§3)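 Broth microdilution in Mueller Hinton medium, drug media diluted 1:2.5 to 1:640 and sterilized with circulating steam; pure water as control. Four to five colonies grown in nutrient broth 8 h at 37 °C and diluted to 1.5×10^5 CFU/mL. 0.1 ml per well, incubated 37 °C for 24 h; MIC read by observation.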

Mus musculus [4] = test: Anti-inflammatory activity against DSS-induced ulcerative colitis BALB/c mouse model assessed as increase in SOD levels in colon tissue at 50 mg/kg administrated for 14 days by xanthine oxidase based method; assay type: functional, organism-based; conditions: time 14.0 day; method in brief: as §2
Mus musculus [5] = test: Anti-ulcerative colitis activity in DSS-induced BALB/c mouse ulcerative colitis model of assessed as reduction in disease activity index at 50 mg/kg administrated for 14 days; assay type: functional, organism-based; conditions: time 14.0 day; method in brief: as §2
Mus musculus [6] = test: Anti-inflammatory activity against DSS-induced ulcerative colitis BALB/c mouse model assessed as reduction in IL-6 protein expression in colon tissue at 50 mg/kg administrated for 14 days by Western blot analysis; assay type: functional, organism-based; conditions: time 14.0 day; method in brief: as §2
Mus musculus [7] = test: Anti-inflammatory activity against DSS-induced ulcerative colitis BALB/c mouse model assessed as reduction in TNF-alpha mRNA expression in colon tissue at 50 mg/kg administrated for 14 days by RT-qPCR analysis; assay type: functional, organism-based; conditions: time 14.0 day; method in brief: as §2
Mus musculus [8] = test: Anti-inflammatory activity against DSS-induced ulcerative colitis BALB/c mouse model assessed as reduction in IL-1beta mRNA expression in colon tissue at 50 mg/kg administrated for 14 days by RT-qPCR analysis; assay type: functional, organism-based; conditions: time 14.0 day; method in brief: as §2
Mus musculus [9] = test: Anti-ulcerative colitis activity in DSS-induced BALB/c mouse ulcerative colitis model assessed as promoted regeneration of intestinal mucosa at 50 mg/kg administrated for 14 days by H and E staining analysis; assay type: functional, organism-based; conditions: time 14.0 day; method in brief: as §2
Mus musculus [10] = test: Anti-ulcerative colitis activity in DSS-induced BALB/c mouse ulcerative colitis model assessed as decrease in histological scores at 50 mg/kg administrated for 14 days by H and E staining analysis; assay type: functional, organism-based; conditions: time 14.0 day; method in brief: as §2
Pseudomonas aeruginosa = test: Antibacterial activity against Pseudomonas aeruginosa 10211 incubated for 24 hrs; assay type: functional, organism-based; method in brief: as §3
Mus musculus [11] = test: Anti-ulcerative colitis activity in DSS-induced BALB/c mouse ulcerative colitis model assessed as increase in cecum weight at 50 mg/kg administrated for 14 days; assay type: functional, organism-based; conditions: time 14.0 day; method in brief: as §2
Streptococcus pneumoniae = test: Antibacterial activity against Streptococcus pneumoniae 32215 after 24 hrs by microdilution method; assay type: functional, organism-based; method in brief: as §3
Mus musculus [12] = test: Anti-ulcerative colitis activity in DSS-induced BALB/c mouse ulcerative colitis model assessed as decrease in spleen weight at 50 mg/kg administrated for 14 days; assay type: functional, organism-based; conditions: time 14.0 day; method in brief: as §2
Salmonella typhi = test: Antibacterial activity against Typhoid bacillus 50071-16 after 24 hrs by microdilution method; assay type: functional, organism-based; conditions: Salmonella enterica subsp. enterica serovar Typhi; method in brief: as §1
Streptococcus pyogenes = test: Antibacterial activity against streptococcus hemolyticus 32210 after 24 hrs by microdilution method; assay type: functional, organism-based; method in brief: as §3
Mus musculus [13] = test: Anti-inflammatory activity against DSS-induced ulcerative colitis BALB/c mouse model assessed as reduction in mast cells infiltration in colon tissue at 50 mg/kg administrated for 14 days by aldehyde-fuchsin orange G staining based assay; assay type: functional, organism-based; conditions: time 14.0 day; method in brief: as §2
Candida albicans = test: Antifungal activity against Candida albicans 98001 after 24 hrs by microdilution method; assay type: functional, organism-based; method in brief: as §3
Mus musculus [14] = test: Anti-ulcerative colitis activity in DSS-induced BALB/c mouse ulcerative colitis model assessed as reduction in colon damage at 50 mg/kg administrated for 14 days by H and E staining analysis; assay type: functional, organism-based; conditions: time 14.0 day; method in brief: as §2
Mus musculus [15] = test: Anti-inflammatory activity against DSS-induced ulcerative colitis BALB/c mouse model assessed as reduction in MPO activity in colon tissue at 50 mg/kg administrated for 14 days by colorimetric method; assay type: functional, organism-based; conditions: time 14.0 day; method in brief: as §2
Mus musculus [16] = test: Anti-ulcerative colitis activity in DSS-induced BALB/c mouse ulcerative colitis model assessed as colon length/colon weight ratio at 50 mg/kg administrated for 14 days (reference value: 22.608 +/- 2.655 cm/g); assay type: functional; conditions: time 14 day; method in brief: as §2
Mus musculus [17] = test: Anti-inflammatory activity against DSS-induced ulcerative colitis BALB/c mouse model assessed as reduction in TNF-alpha protein expression in colon tissue at 50 mg/kg administrated for 14 days by Western blot analysis; assay type: functional, organism-based; conditions: time 14.0 day; method in brief: as §2
Mus musculus [18] = test: Anti-inflammatory activity against DSS-induced ulcerative colitis BALB/c mouse model assessed as reduction in IL-1beta protein expression in colon tissue at 50 mg/kg administrated for 14 days by Western blot analysis; assay type: functional, organism-based; conditions: time 14.0 day; method in brief: as §2
Mus musculus [19] = test: Anti-inflammatory activity against DSS-induced ulcerative colitis BALB/c mouse model assessed as reduction in IL-6 mRNA expression in colon tissue at 50 mg/kg administrated for 14 days by RT-qPCR analysis; assay type: functional, organism-based; conditions: time 14.0 day; method in brief: as §2
Mus musculus [20] = test: Anti-ulcerative colitis activity in DSS-induced BALB/c mouse ulcerative colitis model assessed as inhibited inflammation in colon at 50 mg/kg administrated for 14 days by H and E staining analysis; assay type: functional, organism-based; conditions: time 14.0 day; method in brief: as §2
Escherichia coli = test: Antibacterial activity against Escherichia coli 44113-5 after 24 hrs by microdilution method; assay type: functional, organism-based; method in brief: as §3
Mus musculus [21] = test: Anti-ulcerative colitis activity in DSS-induced BALB/c mouse ulcerative colitis model assessed as colon length at 50 mg/kg administrated for 14 days (reference value: 8.350 +/- 1.111 cm); assay type: functional; conditions: time 14 day; method in brief: as §2

SMILES	Activity [1]	Activity (Mus musculus [2])	Activity (Staphylococcus aureus)	Activity (Mus musculus [5])	Activity (Mus musculus [6])	Activity (Mus musculus [7])	Activity (Mus musculus [8])	Activity (Pseudomonas aeruginosa)	Activity (Mus musculus [11])	Activity (Streptococcus pneumoniae)	Activity (Mus musculus [12])	Activity (Salmonella typhi)	Activity (Streptococcus pyogenes)	Activity (Candida albicans)	Activity (Mus musculus [14])	Ratio (Mus musculus [16])	Activity (Mus musculus [17])	Activity (Mus musculus [18])	Activity (Mus musculus [19])	Activity (Escherichia coli)	also measured
COc1ccc2cc3[n+](cc2c1OCCCCOC(=O)[C@H]1O[C@@H](Oc2cc4oc(-c5ccccc5)cc(=O)c4c(O)c2O)[C@H](O)[C@@H](O)[C@@H]1O)CCc1cc2c(cc1-3)OCO2	Active	0.311 g	Active	Active	Active	Active	Active	Active	Active	Active	Active	Active	Active	Active	Active	29.769	Active	Active	Active	Active	Activity (Mus musculus [3]): Active; Activity (Mus musculus [4]): Active; Activity (Mus musculus [9]): Active; Activity (Mus musculus [10]): Active; Activity (Mus musculus [13]): Active; Activity (Mus musculus [15]): Active; Activity (Mus musculus [20]): Active; Activity (Mus musculus [21]): 9.288 cm
O=C(O)[C@H]1O[C@@H](Oc2cc3oc(-c4ccccc4)cc(=O)c3c(O)c2O)[C@H](O)[C@@H](O)[C@@H]1O [BAICALIN]	inactive	0.369 g	inactive	inactive	inactive	inactive	inactive	inactive	inactive	inactive	inactive	inactive	inactive	inactive	inactive	24.172	inactive	inactive	inactive	inactive	Activity (Mus musculus [21]): 8.74 cm
COc1ccc2cc3[n+](cc2c1OC)CCc1cc2c(cc1-3)OCO2.[Cl-] [BERBERINE CHLORIDE]	Active	0.315 g	Active	Active	Active	Active	Active	Active	Active	Active	inactive	Active	Active	Active	Active	28.175	Active	Active	Active	Active	Activity (Mus musculus [9]): Active; Activity (Mus musculus [10]): Active; Activity (Mus musculus [13]): Active; Activity (Mus musculus [15]): Active; Activity (Mus musculus [20]): Active; Activity (Mus musculus [21]): 8.95 cm

— ChEMBL document CHEMBL4665879, “Design, synthesis and evaluation of a baicalin and berberine hybrid compound as therapeutic agent for ulcerative colitis” (2020)
